The target in assay [1] is T1, Decarboxylase (Enterococcus faecalis) (UniProt Q8KXD2).
T1 sequence (whole entry): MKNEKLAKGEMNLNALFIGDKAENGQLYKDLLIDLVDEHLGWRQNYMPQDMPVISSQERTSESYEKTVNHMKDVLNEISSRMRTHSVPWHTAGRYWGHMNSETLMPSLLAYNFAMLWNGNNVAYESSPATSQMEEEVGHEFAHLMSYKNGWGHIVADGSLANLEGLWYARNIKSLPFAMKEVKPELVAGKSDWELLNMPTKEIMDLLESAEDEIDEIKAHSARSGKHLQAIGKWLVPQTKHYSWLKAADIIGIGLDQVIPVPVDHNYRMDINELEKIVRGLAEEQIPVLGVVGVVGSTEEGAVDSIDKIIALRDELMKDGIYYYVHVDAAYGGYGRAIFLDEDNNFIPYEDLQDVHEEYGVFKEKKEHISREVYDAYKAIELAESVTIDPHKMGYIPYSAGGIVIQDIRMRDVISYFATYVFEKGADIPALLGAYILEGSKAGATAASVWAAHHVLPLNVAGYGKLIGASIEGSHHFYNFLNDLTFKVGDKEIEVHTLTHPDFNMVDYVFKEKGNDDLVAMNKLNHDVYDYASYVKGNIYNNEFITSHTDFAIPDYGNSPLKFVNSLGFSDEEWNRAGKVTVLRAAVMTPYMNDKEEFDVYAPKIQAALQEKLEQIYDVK
In words: Inhibition of Streptococcus faecalis tyrosine decarboxylase assessed as 14CO2 production using 5 mM L-phenylalanine-1-14C as substrate at 5 mM after 30 mins by scintillation counting analysis. In a few lines:
(§1)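 Crude S. faecalis tyrosine decarboxylase acetone powder (0.5 mg) used as the phenylalanine decarboxylase. Buffer was citrate–phosphate/0.2 M NaPO₄ pH 5.5 with 0.5 mM pyridoxal 5-phosphate, and the substrate was L-phenylalanine-1-¹⁴C (10⁻² μCi/μmol). Inhibitor at 5 mM. Incubated at 37° with shaking, stopped by TCA. ¹⁴CO₂ absorbed 30 min into hyamine and counted by scintillation. Percent inhibition versus controls, average of triplicates.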

The target in assay [2] is T1, Decarboxylase (Enterococcus faecalis). In words: Inhibition of Streptococcus faecalis tyrosine decarboxylase assessed as 14CO2 production using 10 mM L-phenylalanine-1-14C as substrate at 5 mM after 20 mins by scintillation counting analysis. The procedure, abridged: as §1
In a further assay the test system is Ileum. In words: Inhibition of histamine-induced response in guinea pig ileum at 1 mM. Type of assay: functional. The conditions noted are these: Cavia porcellus.
For assay [3], the target named is T2, Histidine decarboxylase (Rattus norvegicus) (UniProt P16453).
T2 sequence (whole entry): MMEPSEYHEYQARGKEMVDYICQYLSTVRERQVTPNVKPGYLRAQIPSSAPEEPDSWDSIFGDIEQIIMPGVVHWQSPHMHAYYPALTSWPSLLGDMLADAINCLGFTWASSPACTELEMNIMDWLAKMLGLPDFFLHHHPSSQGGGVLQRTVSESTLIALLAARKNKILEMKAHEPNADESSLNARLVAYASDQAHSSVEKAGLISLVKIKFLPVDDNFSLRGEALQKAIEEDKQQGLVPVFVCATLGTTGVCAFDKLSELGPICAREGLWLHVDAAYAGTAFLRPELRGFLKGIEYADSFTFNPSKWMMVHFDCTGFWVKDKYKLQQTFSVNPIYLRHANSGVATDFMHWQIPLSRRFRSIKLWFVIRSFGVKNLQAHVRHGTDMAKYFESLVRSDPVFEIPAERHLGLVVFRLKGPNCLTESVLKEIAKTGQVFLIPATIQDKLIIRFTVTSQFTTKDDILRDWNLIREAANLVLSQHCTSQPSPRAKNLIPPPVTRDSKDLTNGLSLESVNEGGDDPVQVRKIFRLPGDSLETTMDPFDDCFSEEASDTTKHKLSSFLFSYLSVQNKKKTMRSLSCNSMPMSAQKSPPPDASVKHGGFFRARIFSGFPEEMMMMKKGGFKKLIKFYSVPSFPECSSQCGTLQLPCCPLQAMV
In words: Inhibition of fetal rat histidine decarboxylase at 1 mM.

Assay [4] concerns the target T1, Decarboxylase (Enterococcus faecalis). In words: Inhibition of Streptococcus faecalis tyrosine decarboxylase assessed as 14CO2 production using 0.8 mM L-tyrosine-1-14C as substrate at 5 mM after 20 mins by scintillation counting analysis. In a few lines: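 Crude acetone-powder enzyme from S. faecalis, 8 × 10⁻³ mg per 0.5 ml, in 0.075 M citrate–0.15 M phosphate pH 5.5 with 0.5 mM pyridoxal 5-phosphate. Substrate L-tyrosine-1-¹⁴C (2.85 × 10⁻¹ μCi/μmol). Inhibitor tested at 5 mM, 37° for 20 min, stopped with TCA. ¹⁴CO₂ trapped in hyamine hydroxide for 20 min and counted by scintillation. Percent inhibition versus no-inhibitor controls, mean of triplicate runs.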

Activity calls are given as the source filed them. The calls are words filed in the database; no cut-off is given here.

Consider five compounds from ChEMBL document CHEMBL3272345, “Specificity in enzyme inhibition. 3. Synthesis of 5-substituted 2,2-dimethyl-4-imidazolidinones as inhibitors of tyrosine decarboxylase and histidine decarboxylase” (1976).

Consider `CC1(C)NC(=O)C(c2ccccc2)N1` (racemic), for which the inhibition in assay [1] came out at 9%; in assay [2] it was 7%.

In the case of `CC1(C)NC(=O)[C@H](Cc2cnc[nH]2)N1`, the inhibition in assay [1] was determined as 27%; in assay [2], 24%. This compound gave an inhibition at 1000 µM in the assay with Ileum of 57%. Moreover, in assay [3], the inhibition entry is “inactive”.

As to `CC1(C)NC(=O)[C@H](Cc2ccc(O)cc2)N1`, the inhibition in assay [4] worked out at 38%; in assay [1], 39%; in assay [2] it was 31%.

On to `CC1(C)NC(=O)[C@H](Cc2c[nH]c3ccccc23)N1`, for which the inhibition in assay [1] amounted to 42%; in assay [2], 33%.

For `CC1(C)NC(=O)C(Cc2ccccc2)N1` (racemic), the inhibition worked out at 10% in assay [4], 17% in assay [1] and 13% in assay [2].
